In the library only some 4.4% were active in any assay of this set; here they are far more common.
MPTP inh – permeability transition pore inhibition; isolated mouse mitochondria, Ca2+ swelling absorbance, 30 min; inhibition, % at 10 µM; 360,000 tested, 1.4% active;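 active means inhibition of 50% or more, scaled per plate between neutral and stimulator controls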;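 further: 0% = DMSO wells given calcium and 100% = 1 mM EGTA wells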
EBI2 antag – EBI2 (human) antagonism. EBI2 beta-arrestin recruitment, luminescence, 7a,25-OHC stimulated. inhibition, % at 5 µM. 360,000 tested, 0.81% active; in the data active means inhibition above about 38%;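 further: enzyme fragment complementation signal reports receptor beta-arrestin coupling in cells; 0% = agonist plus DMSO wells and 100% = wells without agonist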
Target sequence (P32249 whole entry, looked up, the tested form may be a part): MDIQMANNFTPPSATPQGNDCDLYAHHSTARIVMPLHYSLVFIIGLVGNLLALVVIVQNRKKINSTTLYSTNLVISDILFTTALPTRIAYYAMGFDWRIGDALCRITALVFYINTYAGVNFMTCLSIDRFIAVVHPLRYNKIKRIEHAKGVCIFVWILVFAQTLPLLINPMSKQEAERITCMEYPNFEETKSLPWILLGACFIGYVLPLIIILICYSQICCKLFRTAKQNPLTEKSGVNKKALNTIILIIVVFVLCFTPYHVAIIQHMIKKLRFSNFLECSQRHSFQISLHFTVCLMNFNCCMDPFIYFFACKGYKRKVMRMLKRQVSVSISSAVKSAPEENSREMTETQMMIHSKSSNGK
SENP1 inh – SENP1 (human) catalytic domain inhibition | Q9P0U3 | 360,000 tested, 0.21% active | inhibition, % at 10 µM | AID 624204 | recombinant SENP1 catalytic domain, CyPet-SUMO1-YPet FRET cleavage;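 active means inhibition at least 30% at 10 µM, raw YFP signal under a set limit, fluorescence ratio 0.5 to 1.5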;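 further: 0% = enzyme with DMSO and 100% = no enzyme wells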
Target sequence (Q9P0U3 419-644 limits assumed): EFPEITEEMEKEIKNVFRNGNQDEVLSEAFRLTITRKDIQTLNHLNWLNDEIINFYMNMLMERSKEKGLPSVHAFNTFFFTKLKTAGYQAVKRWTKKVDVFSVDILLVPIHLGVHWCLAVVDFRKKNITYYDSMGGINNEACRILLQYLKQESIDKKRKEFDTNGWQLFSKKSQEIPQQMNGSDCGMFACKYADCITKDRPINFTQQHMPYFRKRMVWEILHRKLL
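Test system: human SENP1 catalytic domain; medium: Tris pH 8 buffer plus EDTA, NaCl, BME, BSA, NP40, catalase; incubation: 50 min reaction at room temperature; technique: FRET, CFP and YFP emission; controls: no-enzyme low control and enzyme-plus-DMSO high control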
GRIN3A LBD mod – modulators (binders) of human NR3A ligand-binding domain | NR3A LBD differential scanning fluorimetry, Tm shift; 0% = protein alone, 100% = glycine-bound protein | Tm shift relative to glycine control, % at 25 µM | 340,000 tested, 2.5% active;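 active means melting temperature shift of at least 10% of the positive control shift, at one fixed dose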
EBI2 conf – EBI2 (human) antagonism, single concentration confirmation; shares compounds with EBI2 antag; EBI2 beta-arrestin luminescence, 7a,25-OHC antagonism; inhibition, % at 5 µM; 2,400 tested, 29% active; AID 651997;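 active means inhibition of at least 50%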
EBI2 agonist – activates EBI2, counter-screen for EBI2 antagonists; 2,400 tested, under 10 active; AID 652000; EBI2-expressing cells, agonist mode, luminescence, 60 min; 0% vehicle, 100% 7α,25-dihydroxycholesterol control; shares compounds with EBI2 antag; activation, % at 5 µM;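 active means activation of at least 50%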
bGal cs – beta-galactosidase inhibition counter-screen; 2,400 tested, 1% active; inhibition, % at 5 µM; shares compounds with EBI2 antag; purified beta-galactosidase, luminescent Galacton Star, 15 min;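 active means replicate-average signal at least 3 plate SD below neutral wells, shown as high inhibition, flagging enzyme-inhibiting false positives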;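 further: 0% = DMSO wells with enzyme and 100% = wells lacking enzyme; higher means stronger loss of beta-gal luminescence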
* hit, by the source's call; x = no result given.

SMILES	MPTP inh	EBI2 antag	SENP1 inh	GRIN3A LBD mod	EBI2 conf	EBI2 agonist	bGal cs
O=C1NN=C(c2ccc(Br)cc2)CC1c1ccc(Cl)cc1 (centres undefined)	-1	74*	3	-6	52*	-2	-2
Cc1ccc(C(=O)c2ccccc2C(=O)OCC(=O)Nc2ccc(SC(F)F)cc2)cc1	2	17	-7	-486	x	x	x
Cc1ccc(C)c(N2CCN(C(=O)c3ccc(N4CCCC4=O)cc3)CC2)c1	0	48*	1	-1	21	-1	-11
CC1(C)Oc2ccc(NC(=O)c3ccco3)cc2O1	0	0	-1	0	x	x	x
O=C(c1cc(-c2ccc(Br)cc2)n[nH]1)N1CCN(C(=O)c2ccccc2Br)CC1	0	84*	2	-6	52*	1	-15
Cc1cc(C(=O)NC2CC(C)(C)Cc3c2cnn3-c2cccc(F)c2)n(C)n1 (centres undefined)	0	3	-2	-1	x	x	x
O=C(CSc1ccc(Cl)cc1)N1CCN(c2ccc(Cl)cc2[N+](=O)[O-])CC1	4	82*	2	-10	76*	2	8
Cc1ccc2nc3n(c(=O)c2c1)-c1cc2ccccc2cc1C(=O)NC3Cc1ccccc1 (centres undefined)	0	54*	-2	x	34	0	-14
COc1cc2nc(CN3CCN(S(=O)(=O)c4ccc(Br)cc4)CC3)[nH]c(=O)c2cc1OC	2	55*	-3	0	35	2	6
O=C(CSc1ccc(Br)cc1)Nc1ccccc1Oc1ccccc1	8	54*	3	-1	21	0	-14
O=C(c1ccccc1)c1ccc(C(=O)N2CCN(c3ccccc3Cl)CC2)cc1	-1	3	3	2	x	x	x
CCOc1ccc(NC(=O)c2ccc(OC)cc2)cc1	-1	13	-1	-15	x	x	x
O=C(c1cc2cc(Cl)ccc2[nH]1)N1CCN(c2ccccc2F)CC1	2	85*	4	-2	73*	1	7
O=C(/C=C/c1ccc(F)cc1)NCCC1=CCCCC1	40	55*	3	10	45	2	2
CC(=O)c1nnn(-c2ccc([N+](=O)[O-])cc2C)c1C	-1	4	-1	1	x	x	x
O=C(NCC(=O)N1CC(O)CC1C(=O)N1CCCC1C(=O)OCc1ccccc1)OCc1ccccc1 (centres undefined)	-3	-7	-1	1	x	x	x
CC(C)CC(=O)NC(NC(=S)Nc1ccccc1)C(Cl)(Cl)Cl (centres undefined)	14	2	4	-4	x	x	x
C[C@H](CO)N1C[C@H](C)[C@@H](CN(C)C(=O)NC2CCCCC2)Oc2ccc(NC(=O)Cc3ccccc3)cc2C1=O	1	-3	2	1	x	x	x
C/C(=N\NC(=O)c1cc2ccccc2cc1O)c1ccccn1	2	50*	16	-8	76*	-2	-2
COC(=O)c1cc(NC(=O)CC2NC3CCCCC3NC2=O)cc(C(=O)OC)c1 (centres undefined)	-2	-4	1	1	x	x	x
COc1cc2ccccc2cc1C(=O)NC1CCC(C)CC1 (centres undefined)	0	65*	0	2	48	0	4
O=C1CCCC2=C1C(c1cccs1)Nc1ccc3ncccc3c12 (centres undefined)	-2	21	-19	-1	x	x	x
O=C(O)C1CN(C(=O)c2ccccc2)c2cc(Cl)ccc2O1 (centres undefined)	1	4	0	-6	x	x	x
Clc1cccc(-c2cc3nc4c(c(N5CCOCC5)n3n2)CCCC4)c1	1	23	-2	-9	x	x	x
CC(O)[C@H]1CC[C@H]2[C@@H]3CC[C@H]4C[C@H](O)CC[C@]4(C)[C@H]3[C@H](O)C[C@]12C (some centres undefined)	1	2	5	-1	x	x	x
SMILES	MPTP inh	EBI2 antag	SENP1 inh	GRIN3A LBD mod	EBI2 conf	EBI2 agonist	bGal cs
CCOc1ccccc1CN(Cc1ccco1)S(=O)(=O)c1ccc(-n2cnnn2)c(OC)c1	2	49*	1	1	14	0	7
CSc1ccc(CCNC(=O)c2ccc(CS(=O)Cc3ccc(Cl)cc3)o2)cc1 (centres undefined)	0	54*	2	-1	7	0	-12
Cn1nnc2c(sc3nc(N4CCOCC4)c4c(c32)CCCC4)c1=O	0	49*	-3	1	38	-1	-19
COc1ccc(C(=O)N2CCCC(C(N)=O)C2)cc1S(=O)(=O)N1CCOCC1 (centres undefined)	-1	-5	-1	1	x	x	x
CC(C)OC(=O)C1C(=O)CC(C)(O)C(C(=O)OC(C)C)C1c1cccc(O)c1 (centres undefined)	3	0	0	0	x	x	x
Cc1ccc(OCC(=O)N2CCN(C(=O)c3ccc([N+](=O)[O-])cc3)CC2)cc1	0	83*	-1	-2	58*	-2	-10
COc1cc(C(=O)NCc2nnc(SCC(=O)NCCc3ccccc3)o2)cc(OC)c1OC	2	-2	0	-3	x	x	x
CSc1ccc(/C=N/NC(=O)CN2CCN(Cc3ccccc3Cl)CC2)cc1	2	61*	1	2	46	1	6
C[C@@H]1CN([C@H](C)CO)C(=O)CCCn2nncc2CO[C@@H]1CN(C)S(=O)(=O)c1ccccc1C#N	1	1	3	x	x	x	x
COc1ccc(-c2cc(C(F)(F)F)nc(N3CCCCCC3)n2)cc1	3	-7	0	-1	x	x	x
COc1cc(/C=N/OCC(=O)NC23CC4CC(CC(C4)C2)C3)ccc1OCc1ccccc1	3	45*	-1	0	27	0	9
COc1ccc(OC)c(Nc2ccc(Nc3cc(OC)ccc3OC)nn2)c1	9	-2	4	6	x	x	x
Cc1cc(NC(=O)c2ccc(Cl)cc2Cl)no1	0	-3	1	2	x	x	x
Cc1cccc(C(=O)Nc2cccc(C(=O)N/N=C/c3ccncc3)c2)c1	0	-1	0	0	x	x	x
CC(C)(C)c1ccc(/C=C/C(=O)N2CCN(c3ncccn3)CC2)cc1	0	65*	0	-5	61*	-1	-18
CCN1CCN(C(=O)/C=C/c2ccc(F)cc2)CC1	1	84*	3	0	71*	0	5
Cc1cccc(C2=NNC(=O)C(c3ccc(Cl)cc3)C2)c1 (centres undefined)	-1	24	2	-1	x	x	x
CCC(Oc1ccc(Cl)cc1)C(=O)N1CC(=O)Nc2ccccc21 (centres undefined)	0	5	2	7	x	x	x
CC(=O)n1cc([C@H]2C=C(C(=O)N3CCN(Cc4ccccc4)CC3)O[C@@H](OCc3ccc(CO)cc3)C2)c2ccccc21	0	47*	-7	-2	16	-1	-10
CCC(=O)c1ccc(OCC(=O)N2CCN(S(=O)(=O)c3ccc(Cl)s3)CC2)cc1	-1	42	-13	0	x	x	x

Source: PubChem (Sanford-Burnham Center for Chemical Genomics)
